Published values from different studies.
Each line is one published result; the experiments were not run side by side.
Target: Tyrosine-protein kinase HCK (HCK, Homo sapiens, UniProt P08631)

| Compound | effect on | mode | method | concentration | quantity | value |
| --- | --- | --- | --- | --- | --- | --- |
| Cc1ccc(Nc2nccc(N(C)c3ccc4c(C)n(C)nc4c3)n2)cc1S(N)(=O)=O | enzyme activity | inhibitor | – | 0.3 µM | inhibition | 21% |
| CS(=O)(=O)CCNCc1ccc(-c2ccc3ncnc(Nc4ccc(OCc5cccc(F)c5)c(Cl)c4)c3c2)o1 | cell-free assay | – | – | 0.5 µM | remaining signal | 86.5% |
| CC/C(=N\NC(=O)NCc1cccc(O)c1)c1ccc(O)c(C)c1O | enzyme activity | inhibitor | – | 0.1 µM | inhibition | 6.1% |
| C[C@H](c1ccnc(Nc2nc3ccc(-c4cc(N(C)C)ncn4)cc3[nH]2)c1)N1CCN(C(=O)CC(F)(F)F)CC1 | cell-free assay | – | competition with immobilised ligand | 0.1 µM | remaining binding | 91% |
| Cc1ccc(C(=O)NCc2ccsc2)cc1C#Cc1cn(C(C)C)c2ncnc(N)c12 | enzyme activity | inhibitor | – | 1 µM | activity vs control | 4% |
| Cc1c(NC(=O)c2cc(C(N)=O)nc3cc(F)ccc23)c(C(F)(F)F)nn1Cc1ccc(C#N)cc1 | cell-free assay | – | competition with immobilised ligand | 1 µM | remaining binding | 69% |
| COc1cc(Cl)c(C(=O)N[C@@H](CN[C@H]2CC[C@@H](N)CC2)Cc2ccc(C#N)cc2)cc1-c1ccc(CN[C@H](C)c2ccc(C)cc2)o1 | enzyme activity | inhibitor | – | 1 µM | remaining activity | 99% |
| CN(C(=O)c1ccccc1)c1cc(N(C)c2ccc3c(c2)CCc2ccc(C(=O)NCCN4CCOCC4)cc2C3=O)ccc1F | cell-free assay | – | competition with immobilised ligand | 1 µM | remaining binding | 100% |
| CNC(=O)c1cc2c(Oc3ccc(NC(=O)C4(C(=O)Nc5ccc(F)cc5)CC4)cc3)ccnc2cc1OC | enzyme activity | inhibitor | radiometric | 1 µM | inhibition | 98% |
| N#CCCc1ccc2c(c1)-c1[nH]c3ccc([N+](=O)[O-])cc3c1CC(=O)N2 | cell-free assay | – | – | 0.5 µM | remaining signal | 63.8% |
| Cc1c(NC(=O)c2cc(C(N)=O)nc3cc(F)ccc23)c(C(F)(F)F)nn1Cc1ccc(C(C)(C)C)cc1 | cell-free assay | – | competition with immobilised ligand | 1 µM | remaining binding | 92% |
| Cc1ccc(NC(=O)c2ccc(C)c(C(F)(F)F)c2)cc1C#Cc1nn(C2CCC(O)CC2)c2ncnc(N)c12 (stereo not drawn) | cell-free assay | – | – | 10 µM | remaining signal | 0% |
| Nc1ncnc2occ(-c3ccc(NC(=O)Nc4cc(C(F)(F)F)ccc4F)cc3)c12 | cell-free assay | – | – | 20 µM | remaining signal | 0.2% |
| O=S(=O)(NC1CCC(c2cc(F)ccc2F)(S(=O)(=O)c2ccc(Cl)cc2)CC1)C(F)(F)F (stereo not drawn) | cell-free assay | – | competition with immobilised ligand | 1 µM | remaining binding | 85% |
| COc1cc2ncnc(Nc3ccc(Oc4ccccc4)c(C)c3C)c2cc1OC | enzyme activity | inhibitor | – | 1 µM | inhibition | 53% |
| Cc1sc(C(=O)NC2COC2)cc1-n1cc(NC(=O)Nc2c(F)cccc2Cl)cn1 | enzyme activity | inhibitor | – | 10 µM | remaining activity | 95% |
| Cc1cc(NC(=O)c2cccc(S(F)(F)(F)(F)F)c2)cc(-n2ccn3nc(-c4cccnc4)cc23)c1 | cell-free assay | – | competition with immobilised ligand | 1 µM | remaining binding | 98.7% |
| CNc1cccc2cc(C(=O)Nc3ccc(C(=O)O)cc3)c(=O)[nH]c12 | enzyme activity | inhibitor | – | 10 µM | inhibition | -12% |
| COc1cc2ncnc(Nc3ccc(F)c(Cl)c3)c2cc1OCCCN1CCOCC1 | cell-free assay | – | – | 0.5 µM | remaining signal | 73.3% |
| CN(C)C1CCN(CC#Cc2nn(C3CCCC3)c3nc(NCc4ccccc4)ncc23)C1 (stereo not drawn) | enzyme activity | inhibitor | FRET | 1 µM | inhibition | 2% |
| CCN(CC)CCNC(=O)c1c(C)[nH]c(/C=C2\C(=O)Nc3ccc(F)cc32)c1C | enzyme activity | inhibitor | – | 10 µM | inhibition | 92% |
| O=C1NC(=O)c2cc(Nc3ccc(F)cc3)c(Nc3ccc(F)cc3)cc21 | cell-free assay | – | – | 0.5 µM | remaining signal | 88.3% |
| CC(=O)N1CCC(c2ccc(C(=O)NC(=N)N)cc2C(F)(F)F)CC1 | cell-free assay | – | competition with immobilised ligand | 1 µM | remaining binding | 100% |
| O=C(Nc1cnn(-c2csc(C(=O)NC3COC3)c2)c1)Nc1ccccc1Cl | enzyme activity | inhibitor | – | 5 µM | remaining activity | 94% |
